Measured values as given in ChEMBL document CHEMBL3085642, “Synthesis and evaluation of novel 4-nitropyrrole-based 1,3,4-oxadiazole derivatives as antimicrobial and anti-tubercular agents” (Eur J Med Chem, 2013).
≈ marks a conversion by molar mass, not a printed value.

Assays:
Candida albicans [1] = experiment: Antifungal activity against Candida albicans after 48 hrs by two fold agar dilution method; assay type: functional
Procedure, shortened: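 Two-fold serial dilutions in DMSO were tested against C. albicans by agar dilution. Cultures were incubated for 48 h at 35 °C and growth was monitored. MIC was taken as the lowest concentration (highest dilution) that arrested fungal growth.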

Staphylococcus aureus [2] = experiment: Antibacterial activity against methicillin-susceptible Staphylococcus aureus ATCC 35556 by broth dilution method; assay type: functional
Vero = experiment: Cytotoxicity against african green monkey Vero cells after 72 hrs by MTT assay; assay type: cell-based; settings: Chlorocebus sabaeus
Procedure, shortened: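 Vero cells were exposed to compounds for 72 h. Viability was measured by cellular conversion of MTT into formazan (non-radioactive proliferation assay), and the cytotoxic concentration was reported as IC50.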

Staphylococcus aureus [3] = experiment: Ratio of ciprofloxacin MIC to compound MIC against Staphylococcus aureus ATCC 25923; assay type: functional
[4] = test system: Mycobacterium tuberculosis; experiment: Antitubercular activity against Mycobacterium tuberculosis H37Rv after 7 days by resazurin microtitre assay; assay type: functional; settings: 168 h
Bacillus spizizenii = experiment: Antibacterial activity against Bacillus subtilis ATCC 6633 by two fold broth dilution method; assay type: functional
Klebsiella pneumoniae = experiment: Antibacterial activity against Klebsiella pneumoniae by two fold broth dilution method; assay type: functional
Staphylococcus aureus [5] = experiment: Antibacterial activity against Staphylococcus aureus ATCC 25923 by two fold broth dilution method; assay type: functional
Staphylococcus aureus [6] = experiment: Antibacterial activity against methicillin-resistant Staphylococcus aureus ATCC 43866 by broth dilution method; assay type: functional
Staphylococcus aureus [7] = experiment: Ratio of ciprofloxacin MIC to compound MIC against methicillin-susceptible Staphylococcus aureus ATCC 35556; assay type: functional
Escherichia coli = experiment: Antibacterial activity against Escherichia coli ATCC 25922 by two fold broth dilution method; assay type: functional
Candida albicans [8] = experiment: Ratio of ampotericin-B MIC to compound MIC against Candida albicans; assay type: functional

SMILES	MIC (Candida albicans [1]) [µg/mL]	MIC (Staphylococcus aureus [2]) [µg/mL]	IC50 (Vero) [µM]	Ratio (Staphylococcus aureus [3])	MIC [4] [µg/mL]	MIC (Bacillus spizizenii) [µg/mL]	MIC (Klebsiella pneumoniae) [µg/mL]	MIC (Staphylococcus aureus [5]) [µg/mL]	MIC (Staphylococcus aureus [6]) [µg/mL]	Ratio (Staphylococcus aureus [7])	MIC (Escherichia coli) [µg/mL]	Ratio (Candida albicans [8])
Cn1cc([N+](=O)[O-])cc1-c1nnc(-c2ccccc2OC(F)(F)F)o1	1.56 (≈ 4.4 µM)	0.39 (≈ 1.1 µM)	308	2	3.8 (≈ 10.7 µM)	1.56 (≈ 4.4 µM)	12.5 (≈ 35.3 µM)	0.78 (≈ 2.2 µM)	1.56 (≈ 4.4 µM)	2	3.12 (≈ 8.82 µM)	2
Cn1cc([N+](=O)[O-])cc1-c1nnc(-c2cc3ccccc3[nH]2)o1	1.56 (≈ 5.04 µM)	0.39 (≈ 1.26 µM)	109	2		1.56 (≈ 5.04 µM)	12.5 (≈ 40.4 µM)	0.78 (≈ 2.52 µM)	1.56 (≈ 5.04 µM)	2	6.25 (≈ 20.2 µM)	2
O=[N+]([O-])c1c[nH]c(-c2nnc(-c3ccccc3Br)o2)c1	3.12 (≈ 9.33 µM)	1.56 (≈ 4.66 µM)	190		0.81 (≈ 2.42 µM)	1.56 (≈ 4.66 µM)	25 (≈ 74.6 µM)	1.56 (≈ 4.66 µM)	3.12 (≈ 9.33 µM)		1.56 (≈ 4.66 µM)	
O=[N+]([O-])c1c[nH]c(-c2nnc(-c3cc4cc(Cl)ccc4[nH]3)o2)c1	3.12 (≈ 9.48 µM)	1.56 (≈ 4.73 µM)	329		3.4 (≈ 10.3 µM)	3.12 (≈ 9.48 µM)	25 (≈ 75.8 µM)	1.56 (≈ 4.73 µM)	3.12 (≈ 9.48 µM)		1.56 (≈ 4.73 µM)	
COc1cc(/C=C/c2nnc(-c3cc([N+](=O)[O-])c[nH]3)o2)ccc1O	25 (≈ 76.2 µM)	1.56 (≈ 4.75 µM)	220		23.7 (≈ 72.2 µM)	3.12 (≈ 9.52 µM)	100 (≈ 305 µM)	3.12 (≈ 9.52 µM)	3.12 (≈ 9.52 µM)		3.12 (≈ 9.52 µM)	
O=[N+]([O-])c1c[nH]c(-c2nnc(C3CCCNC3)o2)c1 (configuration not stated)	3.12 (≈ 11.9 µM)	1.56 (≈ 5.93 µM)	318		12.5 (≈ 47.5 µM)	3.12 (≈ 11.9 µM)	25 (≈ 95 µM)	1.56 (≈ 5.93 µM)	3.12 (≈ 11.9 µM)		3.12 (≈ 11.9 µM)	
O=[N+]([O-])c1c[nH]c(-c2nnc(Cc3ccccc3F)o2)c1	3.12 (≈ 10.8 µM)	1.56 (≈ 5.41 µM)	620		0.46 (≈ 1.6 µM)	1.56 (≈ 5.41 µM)	25 (≈ 86.7 µM)	1.56 (≈ 5.41 µM)	3.12 (≈ 10.8 µM)		1.56 (≈ 5.41 µM)	
COc1cccc(-c2nnc(-c3cc([N+](=O)[O-])c[nH]3)o2)c1	3.12 (≈ 10.9 µM)	1.56 (≈ 5.45 µM)	429		13.5 (≈ 47.2 µM)	3.12 (≈ 10.9 µM)	25 (≈ 87.3 µM)	1.56 (≈ 5.45 µM)	3.12 (≈ 10.9 µM)		3.12 (≈ 10.9 µM)	
